The text below walks through data of article PMC3787871 (Bioorganic & medicinal chemistry letters, 2008).

“Also recorded” adds a separate entry of the source. Bounds are passed on as bounds.

Assay [1] relates to mGluR4. Particulars: cited from earlier work; for EC50: mGluR4 PAM.
Assay [2] addresses T1, mGluR1 (Homo sapiens, UniProt Q13255). Particulars: cited from earlier work.
The test system of assay [3] is preclinical Parkinson's disease models. Conditions: cited from earlier work.
Assay [4] concerns mGluR4. Particulars: cited from earlier work.
Assay [5] concerns the target T2, mGluR4 (Homo sapiens, UniProt Q14833). Description: Receptor activation in mGluR4/Gqi5 CHO cells in the absence of glutamate. Format: cell-based. Particulars: no EC20 glutamate added.
For assay [6], the target named is T1, mGluR1. Briefly: EC20 activation assay, mGluR1. The assay is classed as cell-based. Particulars: at 30 μM.
Assay [7] has as its target T1, mGluR1. Description: mGluR1 antagonist activity. The assay is classed as cell-based.
The target of assay [8] is mGluR8 (Homo sapiens, UniProt O00222). Briefly: EC20 activation assay, mGluR8. The assay is classed as cell-based. Particulars: at 30 μM.
Chain of mGluR8 (O00222 34-908, species assumed): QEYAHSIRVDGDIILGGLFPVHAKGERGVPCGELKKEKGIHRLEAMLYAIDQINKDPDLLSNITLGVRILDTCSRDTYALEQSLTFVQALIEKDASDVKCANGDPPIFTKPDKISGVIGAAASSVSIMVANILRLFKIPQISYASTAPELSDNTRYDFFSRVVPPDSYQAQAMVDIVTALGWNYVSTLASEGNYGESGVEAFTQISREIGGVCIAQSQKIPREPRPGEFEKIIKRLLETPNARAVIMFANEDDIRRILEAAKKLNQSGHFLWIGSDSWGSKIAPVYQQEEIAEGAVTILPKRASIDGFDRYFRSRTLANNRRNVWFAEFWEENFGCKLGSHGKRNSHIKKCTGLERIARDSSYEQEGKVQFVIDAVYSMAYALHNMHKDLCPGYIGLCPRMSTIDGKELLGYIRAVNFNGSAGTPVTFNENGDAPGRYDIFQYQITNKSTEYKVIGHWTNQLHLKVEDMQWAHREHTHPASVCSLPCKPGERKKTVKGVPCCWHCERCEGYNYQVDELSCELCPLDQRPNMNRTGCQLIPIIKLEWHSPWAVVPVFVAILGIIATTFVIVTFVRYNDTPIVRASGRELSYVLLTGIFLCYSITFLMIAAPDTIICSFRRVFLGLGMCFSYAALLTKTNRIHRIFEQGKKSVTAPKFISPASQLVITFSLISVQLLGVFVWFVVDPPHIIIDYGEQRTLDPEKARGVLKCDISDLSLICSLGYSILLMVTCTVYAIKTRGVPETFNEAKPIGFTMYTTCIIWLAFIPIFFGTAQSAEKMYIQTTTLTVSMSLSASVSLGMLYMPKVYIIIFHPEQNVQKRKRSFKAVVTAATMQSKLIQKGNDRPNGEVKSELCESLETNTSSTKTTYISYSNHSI
Assay [9] relates to mGluRs. Briefly: Selectivity screen across the mGluRs. Format: cell-based.
The target of assay [10] is T2, mGluR4. Description: Potentiation of an EC20 of glutamate in human mGluR4/Gqi5 CHO cells. Format: cell-based. Conditions: for mGluR4 PAM activity (in words): potentiation of EC20 glutamate, mGluR4/Gqi5 CHO cells; for loss in potency relative to 6: mGluR4 PAM EC50 versus re-synthesized 6.
Assay [11] has as its target T2, mGluR4. Format: cell-based. Conditions: at 30 μM compound. The gist of the method: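 Human mGluR4 co-expressed with chimeric Gqi5 in CHO cells. Glutamate concentration–response curves run with and without 30 μM test compound; fold shift taken as the leftward displacement of the glutamate curve. Responses expressed as % of maximal glutamate response. Average of at least three independent determinations, each in triplicate.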

T2 sequence (Q14833 33-912): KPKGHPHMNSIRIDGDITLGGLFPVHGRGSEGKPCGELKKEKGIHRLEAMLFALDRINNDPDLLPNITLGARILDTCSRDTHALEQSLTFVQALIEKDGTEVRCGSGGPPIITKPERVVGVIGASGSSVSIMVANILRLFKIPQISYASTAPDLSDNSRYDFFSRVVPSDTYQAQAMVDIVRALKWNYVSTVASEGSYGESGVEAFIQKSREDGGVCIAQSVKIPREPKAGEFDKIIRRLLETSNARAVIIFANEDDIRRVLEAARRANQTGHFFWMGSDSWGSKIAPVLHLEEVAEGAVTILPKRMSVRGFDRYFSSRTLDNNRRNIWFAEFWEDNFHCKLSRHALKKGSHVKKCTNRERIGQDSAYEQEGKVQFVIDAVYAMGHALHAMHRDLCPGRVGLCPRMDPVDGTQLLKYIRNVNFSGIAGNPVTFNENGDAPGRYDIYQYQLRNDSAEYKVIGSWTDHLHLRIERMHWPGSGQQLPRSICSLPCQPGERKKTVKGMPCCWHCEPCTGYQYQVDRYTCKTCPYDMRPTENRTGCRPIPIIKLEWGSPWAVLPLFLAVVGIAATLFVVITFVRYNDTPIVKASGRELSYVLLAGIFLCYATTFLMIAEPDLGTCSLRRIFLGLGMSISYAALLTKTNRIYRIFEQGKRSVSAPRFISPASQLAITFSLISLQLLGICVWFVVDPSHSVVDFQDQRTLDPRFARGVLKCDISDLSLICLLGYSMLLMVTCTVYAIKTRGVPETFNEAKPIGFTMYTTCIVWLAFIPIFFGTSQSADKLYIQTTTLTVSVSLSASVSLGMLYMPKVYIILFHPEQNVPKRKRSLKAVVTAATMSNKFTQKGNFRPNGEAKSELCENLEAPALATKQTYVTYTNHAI
T1 sequence (Q13255 19-1194): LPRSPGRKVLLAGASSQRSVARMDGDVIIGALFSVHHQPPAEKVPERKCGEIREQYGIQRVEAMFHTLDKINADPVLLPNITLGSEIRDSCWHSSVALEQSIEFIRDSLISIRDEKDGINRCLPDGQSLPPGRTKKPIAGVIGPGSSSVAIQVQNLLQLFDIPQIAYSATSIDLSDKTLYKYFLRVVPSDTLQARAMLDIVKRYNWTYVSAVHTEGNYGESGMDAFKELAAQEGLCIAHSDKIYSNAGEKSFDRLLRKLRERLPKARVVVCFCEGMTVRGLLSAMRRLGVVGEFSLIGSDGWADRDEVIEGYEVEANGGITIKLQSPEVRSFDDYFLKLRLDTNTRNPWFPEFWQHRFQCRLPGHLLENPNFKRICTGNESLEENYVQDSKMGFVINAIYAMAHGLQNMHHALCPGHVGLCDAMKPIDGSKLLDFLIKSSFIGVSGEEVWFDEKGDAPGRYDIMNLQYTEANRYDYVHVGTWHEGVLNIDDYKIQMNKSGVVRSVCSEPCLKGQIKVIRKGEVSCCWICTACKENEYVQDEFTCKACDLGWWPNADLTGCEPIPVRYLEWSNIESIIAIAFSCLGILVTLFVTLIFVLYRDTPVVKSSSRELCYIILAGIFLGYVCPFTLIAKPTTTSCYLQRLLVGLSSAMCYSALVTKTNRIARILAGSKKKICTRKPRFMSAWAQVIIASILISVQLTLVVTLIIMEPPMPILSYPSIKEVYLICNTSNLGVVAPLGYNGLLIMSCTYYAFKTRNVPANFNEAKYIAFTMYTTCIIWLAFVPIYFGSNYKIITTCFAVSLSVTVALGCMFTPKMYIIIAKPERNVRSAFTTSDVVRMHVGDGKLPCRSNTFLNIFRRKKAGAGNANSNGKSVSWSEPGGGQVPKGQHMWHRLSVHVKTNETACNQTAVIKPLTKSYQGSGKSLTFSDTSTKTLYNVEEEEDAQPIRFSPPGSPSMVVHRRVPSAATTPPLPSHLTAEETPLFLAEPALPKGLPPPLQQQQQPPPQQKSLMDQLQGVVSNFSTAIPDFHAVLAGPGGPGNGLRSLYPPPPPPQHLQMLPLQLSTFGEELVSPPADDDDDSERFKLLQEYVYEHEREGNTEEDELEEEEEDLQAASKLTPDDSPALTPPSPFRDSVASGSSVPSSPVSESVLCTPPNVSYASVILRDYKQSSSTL

For `Cc1ccc(-n2ncc3c(N4CCCC(C)C4)ncnc32)c(C)c1` (stereo not shown) [Compound 4], in [1], the “fold shift of the glutamate response” value is 11.8 fold and the EC50 was 5000 nM. For the same compound, the “mGluR1 antagonist activity (in words)” value in assay [2] was “significant mGluR1 antagonist activity”. In assay [2] (read-out: IC50 (full antagonist of mGluR1)), the IC50 was 2600 nM.
On to `O=C(O)[C@H]1CCCC[C@H]1C(=O)Nc1cc(Cl)cc(Cl)c1` [Compound 5], for which the “efficacy in preclinical Parkinson's disease models” value in [3] was “displayed efficacy in preclinical Parkinson’s disease models”. Moreover, in [1], the concentration giving a half-maximal response (EC50) is 750 nM. The allosteric agonist activity result in [4] is on record as “significant allosteric agonist activity”.
For `Cc1nc2ccccc2nc1N/N=C/c1ccc(O)cc1` [Compound 6, (E)-4-((2-(3-methylquinoxalin-2-yl)hydrazono)methyl) phenol], the “effect on mGluR4 in the absence of glutamate” value in assay [5] is given as “no effect; also recorded: do not elicit receptor activation”. Also, the “activation of mGluR1” value in assay [6] was “moderate activation”. In addition, the mGluR1 antagonist activity result in [7] is “devoid of mGluR1 antagonist activity; also recorded: did not exhibit mGluR1 antagonist activity”. For the same compound, in assay [8], the “activation of mGluR8” value was “moderate activation”. Also, the “antagonism of mGluRs” value in [9] (EC80 assay) is recorded as “not an antagonist of any mGluR”. The “selectivity across the mGluRs” value in assay [9] (activation (EC20 glutamate potentiation) and inhibition (depression of EC80) assays) is reported as “highly selective for mGluR4”. In assay [10], the EC50 is 650 nM and the “mGluR4 PAM activity (in words)” value is “Concentration-dependent potentiation”.
Regarding `Cc1ccc(N2C(=O)c3ccccc3NC2C(C)c2ccccc2)cc1` (stereo not shown) [Compound 7], the “fold shift of the glutamate response curve (leftward)” value in assay [11] is 2.7 fold. In addition, in assay [10], the EC50 amounted to 1800 nM.
On to `Cc1nc2ccccc2nc1N/N=C/c1cccc(O)c1` [Compound 12a], for which the “loss in potency relative to 6” value in assay [10] is greater than 3 fold.
The same measure, in the same setting: the result for `Cc1nc2ccccc2nc1N/N=C/c1ccccc1O` [Compound 12b] reads greater than 6 fold.
Turning to `Cc1nc2ccccc2nc1N/N=C/c1ccc(F)cc1` [Compound 12c], in [10], the “mGluR4 PAM activity (in words)” value was “afforded mGluR4 PAM activity”.
The same measure, in the same setting: the result for `Cc1nc2ccccc2nc1N/N=C/c1ccccc1` [Compound 12d] reads “afforded mGluR4 PAM activity”.
For the compound `O=C(Nc1ccccc1)[C@]12C[C@H]1/C(=N\O)c1ccccc1O2` [PHCCC, N-phenyl-7-(hydroxyimino) cyclopropa(b)chromen-1a-carboxamide], the “mGluR1 antagonist activity (in words)” value in assay [2] is listed as “significant mGluR1 antagonist activity”.
